Reference: ChEMBL document CHEMBL4689842, “EUbOPEN Chemogenomics Library wave 1” (2021)
“And” between values parts separate entries of the source, which are not always exact repeats. Equal values may be shown once.

System: U2OS
Assay: Multiplex assay against U2OS
Assay type: toxicity, cell-based
Conditions: human
Method in brief: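 Tubulin, mitochondrial-mass and membrane-permeability phenotypes are per cents of healthy-nucleus cells. Cells were gated by CellPathfinder machine learning into Hoechst high-intensity objects or normal cells, normal cells into healthy, pyknosed or fragmented nuclei, and pyknosed cells into mitotic or apoptotic. Before that, live cells stained at seeding with Hoechst33342, BioTracker Green Microtubule Cytoskeleton Dye, MitoTracker Red and Annexin V Alexa Fluor 680 were imaged on a CQ1 microscope at 37°C and 5% CO2 after compound addition.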

[1] = 12 h, 1 µM, compound concentration 1 uM, replicate 1
[2] = 12 h, 1 µM, compound concentration 1 uM, replicate 2
[3] = 12 h, 10 µM, compound concentration 10 uM, replicate 1
[4] = 12 h, 10 µM, compound concentration 10 uM, replicate 2
[5] = 24 h, 1 µM, compound concentration 1 uM, replicate 1
[6] = 24 h, 1 µM, compound concentration 1 uM, replicate 2
[7] = 24 h, 10 µM, compound concentration 10 uM, replicate 1
[8] = 24 h, 10 µM, compound concentration 10 uM, replicate 2
[9] = 48 h, 1 µM, compound concentration 1 uM, replicate 1
[10] = 48 h, 1 µM, compound concentration 1 uM, replicate 2
[11] = 48 h, 10 µM, compound concentration 10 uM, replicate 1
[12] = 48 h, 10 µM, compound concentration 10 uM, replicate 2

With Cc1c[nH]c2nccc(Oc3c(F)cc(Nc4cc(Cl)nc(N)n4)cc3F)c12 [BAY-549] the “Population Apoptotic (%)” value [1] was 47%, the “Population Fragmented Nuclei (%)” value [1] was 15% and the “Population Healthy Nuclei (%)” value [1] was 66%. For the same compound, the “Population Hoechst High Intensity Objects (%)” value [1] was 6%, the “Population Membrane Permeable-Phenotype (%)” value [1] was 15% and the “Population Mitochondria Different-Phenotype (%)” value [1] was 12%. For the same compound, the “Population Mitotic Cells (%)” value [1] was 52%, the “Population Normal (%)” value [1] was 93% and the “Population Pyknosed Nuclei (%)” value [1] was 18%. The “Population Tubulin-Different-Phenotype (%)” value [1] was 21%, the “Total Cell Count” value [1] was 200 and the “Population Apoptotic (%)” value [2] was 44%. For the same compound, the “Population Fragmented Nuclei (%)” value [2] was 12%, the “Population Healthy Nuclei (%)” value [2] was 73% and the “Population Hoechst High Intensity Objects (%)” value [2] was 5%. The “Population Membrane Permeable-Phenotype (%)” value [2] was 4%, the “Population Mitochondria Different-Phenotype (%)” value [2] was 6% and the “Population Mitotic Cells (%)” value [2] was 55%. The “Population Normal (%)” value [2] was 94%, the “Population Pyknosed Nuclei (%)” value [2] was 14% and the “Population Tubulin-Different-Phenotype (%)” value [2] was 12%. The “Total Cell Count” value [2] was 68, the “Population Apoptotic (%)” value [3] was 48% and the “Population Fragmented Nuclei (%)” value [3] was 20%. For the same compound, the “Population Healthy Nuclei (%)” value [3] was 59%, the “Population Hoechst High Intensity Objects (%)” value [3] was 9% and the “Population Membrane Permeable-Phenotype (%)” value [3] was 12%. The “Population Mitochondria Different-Phenotype (%)” value [3] was 19%, the “Population Mitotic Cells (%)” value [3] was 52% and the “Population Normal (%)” value [3] was 90%. For the same compound, the “Population Pyknosed Nuclei (%)” value [3] was 20%, the “Population Tubulin-Different-Phenotype (%)” value [3] was 16% and the “Total Cell Count” value [3] was 136. The “Population Apoptotic (%)” value [4] was 40%, the “Population Fragmented Nuclei (%)” value [4] was 17% and the “Population Healthy Nuclei (%)” value [4] was 65%. For the same compound, the “Population Hoechst High Intensity Objects (%)” value [4] was 6%, the “Population Membrane Permeable-Phenotype (%)” value [4] was 7% and the “Population Mitochondria Different-Phenotype (%)” value [4] was 10%. For the same compound, the “Population Mitotic Cells (%)” value [4] was 60%, the “Population Normal (%)” value [4] was 93% and the “Population Pyknosed Nuclei (%)” value [4] was 17%. For the same compound, the “Population Tubulin-Different-Phenotype (%)” value [4] was 10%, the “Total Cell Count” value [4] was 62 and the “Population Apoptotic (%)” value [5] was 37%. The “Population Fragmented Nuclei (%)” value [5] was 13%, the “Population Healthy Nuclei (%)” value [5] was 70% and the “Population Hoechst High Intensity Objects (%)” value [5] was 3%. For the same compound, the “Population Membrane Permeable-Phenotype (%)” value [5] was 9%, the “Population Mitochondria Different-Phenotype (%)” value [5] was 10% and the “Population Mitotic Cells (%)” value [5] was 62%. For the same compound, the “Population Normal (%)” value [5] was 96%, the “Population Pyknosed Nuclei (%)” value [5] was 16% and the “Population Tubulin-Different-Phenotype (%)” value [5] was 18%. The “Total Cell Count” value [5] was 226, the “Population Apoptotic (%)” value [6] was 46% and the “Population Fragmented Nuclei (%)” value [6] was 8%. The “Population Healthy Nuclei (%)” value [6] was 71%, the “Population Membrane Permeable-Phenotype (%)” value [6] was 5% and the “Population Mitochondria Different-Phenotype (%)” value [6] was 7%. The “Population Mitotic Cells (%)” value [6] was 53%, the “Population Pyknosed Nuclei (%)” value [6] was 20% and the “Total Cell Count” value [6] was 77. The “Population Apoptotic (%)” value [7] was 59%, the “Population Fragmented Nuclei (%)” value [7] was 25% and the “Population Healthy Nuclei (%)” value [7] was 53%. For the same compound, the “Population Hoechst High Intensity Objects (%)” value [7] was 8%, the “Population Membrane Permeable-Phenotype (%)” value [7] was 12% and the “Population Mitochondria Different-Phenotype (%)” value [7] was 19%. The “Population Mitotic Cells (%)” value [7] was 40%, the “Population Normal (%)” value [7] was 91% and the “Population Pyknosed Nuclei (%)” value [7] was 21%. For the same compound, the “Population Tubulin-Different-Phenotype (%)” value [7] was 16%, the “Total Cell Count” value [7] was 135 and the “Population Apoptotic (%)” value [8] was 71%. For the same compound, the “Population Fragmented Nuclei (%)” value [8] was 12%, the “Population Healthy Nuclei (%)” value [8] was 62% and the “Population Hoechst High Intensity Objects (%)” value [8] was 5%. For the same compound, the “Population Membrane Permeable-Phenotype (%)” value [8] was 11%, the “Population Mitochondria Different-Phenotype (%)” value [8] was 20% and the “Population Mitotic Cells (%)” value [8] was 28%. The “Population Normal (%)” value [8] was 94%, the “Population Pyknosed Nuclei (%)” value [8] was 25% and the “Population Tubulin-Different-Phenotype (%)” value [8] was 20%. The “Total Cell Count” value [8] was 59, the “Population Apoptotic (%)” value [9] was 60% and the “Population Healthy Nuclei (%)” value [9] was 64%. For the same compound, the “Population Hoechst High Intensity Objects (%)” value [9] was 2%, the “Population Membrane Permeable-Phenotype (%)” value [9] was 8% and the “Population Mitochondria Different-Phenotype (%)” value [9] was 13%. For the same compound, the “Population Mitotic Cells (%)” value [9] was 39%, the “Population Normal (%)” value [9] was 97% and the “Population Pyknosed Nuclei (%)” value [9] was 19%. The “Population Tubulin-Different-Phenotype (%)” value [9] was 20%, the “Total Cell Count” value [9] was 302 and the “Population Apoptotic (%)” value [10] was 66%. The “Population Fragmented Nuclei (%)” value [10] was 15%, the “Population Healthy Nuclei (%)” value [10] was 73% and the “Population Hoechst High Intensity Objects (%)” value [10] was 0%. The “Population Membrane Permeable-Phenotype (%)” value [10] was 11%, the “Population Mitochondria Different-Phenotype (%)” value [10] was 20% and the “Population Mitotic Cells (%)” value [10] was 33%. For the same compound, the “Population Normal (%)” value [10] was 99%, the “Population Pyknosed Nuclei (%)” value [10] was 11% and the “Population Tubulin-Different-Phenotype (%)” value [10] was 28%. The “Total Cell Count” value [10] was 106, the “Population Apoptotic (%)” value [11] was 60% and the “Population Fragmented Nuclei (%)” value [11] was 34%. The “Population Healthy Nuclei (%)” value [11] was 41%, the “Population Hoechst High Intensity Objects (%)” value [11] was 5% and the “Population Membrane Permeable-Phenotype (%)” value [11] was 17%. For the same compound, the “Population Mitochondria Different-Phenotype (%)” value [11] was 46%, the “Population Mitotic Cells (%)” value [11] was 40% and the “Population Normal (%)” value [11] was 94%. For the same compound, the “Population Pyknosed Nuclei (%)” value [11] was 24%, the “Population Tubulin-Different-Phenotype (%)” value [11] was 19% and the “Total Cell Count” value [11] was 132. The “Population Apoptotic (%)” value [12] was 76%, the “Population Fragmented Nuclei (%)” value [12] was 12% and the “Population Healthy Nuclei (%)” value [12] was 63%. For the same compound, the “Population Hoechst High Intensity Objects (%)” value [12] was 8%, the “Population Membrane Permeable-Phenotype (%)” value [12] was 25% and the “Population Mitochondria Different-Phenotype (%)” value [12] was 51%. The “Population Mitotic Cells (%)” value [12] was 23%, the “Population Normal (%)” value [12] was 91% and the “Population Pyknosed Nuclei (%)” value [12] was 23%. The “Population Tubulin-Different-Phenotype (%)” value [12] was 28% and the “Total Cell Count” value [12] was 60.

For Cc1cc(NC(=O)c2cccc(S(F)(F)(F)(F)F)c2)cc(-n2ccn3nc(-c4cccnc4)cc23)c1 [BAY-309], the “Population Apoptotic (%)” value [3] was 25% and 23%, the “Population Fragmented Nuclei (%)” value [3] was 4% and the “Population Healthy Nuclei (%)” value [3] was 87% and 78%. For the same compound, the “Population Hoechst High Intensity Objects (%)” value [3] was 0% and 3%, the “Population Membrane Permeable-Phenotype (%)” value [3] was 46% and 55% and the “Population Mitochondria Different-Phenotype (%)” value [3] was 30% and 60%. The “Population Mitotic Cells (%)” value [3] was 75% and 76%, the “Population Normal (%)” value [3] was 99% and 96% and the “Population Pyknosed Nuclei (%)” value [3] was 7% and 16%. For the same compound, the “Population Tubulin-Different-Phenotype (%)” value [3] was 67%, the “Total Cell Count” value [3] was 108 and 233 and the “Population Apoptotic (%)” value [4] was 37% and 56%. For the same compound, the “Population Fragmented Nuclei (%)” value [4] was 8% and 9%, the “Population Healthy Nuclei (%)” value [4] was 82% and 67% and the “Population Hoechst High Intensity Objects (%)” value [4] was 9% and 5%. The “Population Membrane Permeable-Phenotype (%)” value [4] was 53% and 49%, the “Population Mitotic Cells (%)” value [4] was 62% and 43% and the “Population Normal (%)” value [4] was 90% and 94%. The “Population Pyknosed Nuclei (%)” value [4] was 9% and 22%, the “Population Tubulin-Different-Phenotype (%)” value [4] was 61% and 100% and the “Total Cell Count” value [4] was 185. For the same compound, the “Population Apoptotic (%)” value [7] was 50% and 61%, the “Population Fragmented Nuclei (%)” value [7] was 8% and 6% and the “Population Healthy Nuclei (%)” value [7] was 85% and 70%. For the same compound, the “Population Hoechst High Intensity Objects (%)” value [7] was 5% and 3%, the “Population Membrane Permeable-Phenotype (%)” value [7] was 42% and 56% and the “Population Mitotic Cells (%)” value [7] was 50% and 38%. For the same compound, the “Population Normal (%)” value [7] was 95% and 96%, the “Population Tubulin-Different-Phenotype (%)” value [7] was 53% and the “Total Cell Count” value [7] was 140 and 230. For the same compound, the “Population Apoptotic (%)” value [8] was 95% and 37%, the “Population Fragmented Nuclei (%)” value [8] was 15% and 7% and the “Population Healthy Nuclei (%)” value [8] was 60% and 84%. The “Population Hoechst High Intensity Objects (%)” value [8] was 9% and 6%, the “Population Membrane Permeable-Phenotype (%)” value [8] was 74% and 40% and the “Population Mitochondria Different-Phenotype (%)” value [8] was 83% and 30%. The “Population Normal (%)” value [8] was 90% and 93%, the “Population Tubulin-Different-Phenotype (%)” value [8] was 100% and 40% and the “Total Cell Count” value [8] was 108 and 215.
